The values below come from the EternaBench riboswitch data.

This series has as its system MS2 coat protein. Description: apparent Kd, MS2 coat protein; higher = weaker binding; RNA-MaP array; FMN 200 µM where present. A digest of the protocol: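 The titrant was SNAP-549-labelled MS2 coat protein, run from 0.7 or 1.5 nM in doubling steps to 3 µM. It was applied to designs transcribed by stalled E. coli RNA polymerase on Illumina sequencing-chip clusters, without ligand first and then with constant ligand, in 100 mM Tris-HCl pH 7.5, 80 mM KCl, 4 mM MgCl2, BSA, DTT, yeast tRNA and Tween-20. The apparent Kd is the median of filtered per-cluster binding-curve fits, with green signal normalised to red-channel RNA signal and control-cluster median Fmax.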

[1] abbreviates: designed as: ON switch for flavin mononucleotide, no ligand.
Setting [2] is: ligand present: flavin mononucleotide, designed as: ON switch for flavin mononucleotide.
[3] abbreviates: designed as: OFF switch for flavin mononucleotide, no ligand.
[4] abbreviates: ligand present: flavin mononucleotide, designed as: OFF switch for flavin mononucleotide.

The term apparent Kd denotes the concentration giving half-maximal binding under the conditions of the assay. Take “AAGGUACAUGAGGAUCACCCAUGUGGGUCGGUCGCAGGAUAUCGCCGUUGGCCCUGGCGGCGAGAAGGGUGCCGAA”: the “apparent Kd” value reads like this: under setting [1], 375 nM; under setting [2], 61.1 nM.
As to “CCCGUGUUAGGAUAUACGGCACACCCACAAACGGGUAUAUAGUAGAAGGAACAUGAGGAUCACCCAUGUAAAAC”, the “apparent Kd” value was 20.2 nM under setting [3] and 46.5 nM under setting [4].
Taken in the same sequence, the figures for “GCCUCAUAGUAGAAGGGACUUCGGCUGUUAAGCAUCAUCUCCAUAUCACAUGAGGAUCACCCAUGUCAGGAUAUACUAAGAGGC” were 6.95 nM and 14.4 nM.
Taken in the same sequence, the figures for “UUGGUAUUCGUAGGAUAUCUGUCGCCACCGUGUGGAGAAGGACGAACAUGAGGAUCACCCAUGUAUCAUGGUGUGGGCGUUGUC” were 100 nM and 106 nM.
Taken in the same sequence, the figures for “CAGCUCUGAGGAUAUCCACCCUCGUACAUGAGGAUCACCCAUGUUUCCCUCUGGGCUUUCGGAGAAGGCAGGUAUC” were 59.1 nM and 55.3 nM.
Take “AGCACGGGAUUGGAGGAUAUGUUGUUUGCAACAUGAGGAUCACCCAUGUCUGAGGCUGAAAAGCAGCAGAAGGCCGAUACAACCA”: the “apparent Kd” value was found to be 347 nM under setting [1] and 71.5 nM under setting [2].
The matching figures for “UGAGCCGGCACUGAGGAUAUUCAUAAUAAAACAUGAGGAUCACCCAUGUAGGCCAGAAGGCCUUGGGAGAAGGCAGGUCGGCUCA”: 257 nM and 23.3 nM.
For the sequence “GAGAAGUCAGGAUAUGCUGCUCGUCACUUGCGUGAUGAGUAGCAGAAGGGACAUGAGGAUCACCCAUGUAAAGA”, the “apparent Kd” value is, setting by setting: under setting [3], 51.2 nM; under setting [4], 64.5 nM.
As for “GGAUCGUAUGUCAGGAUAUACCACUGGAUACAGUGGUAGAAGGGACAUGAGGAUCACCCAUGUCCUAUCGAUCC”, the “apparent Kd” value stood at 13 nM under setting [3] and 16.6 nM under setting [4].
On to “AGUAAUUACGAAGGAUAUGCGCUCCUCGGGCUCGCAGAAGGUCGUACAUGAGGAUCACCCAUGUGUGAUCGCUCAUAGCCGCAA”, for which the “apparent Kd” value is, setting by setting: under setting [3], 93.2 nM; under setting [4], 41.4 nM.
Taken in the same sequence, the figures for “UACAGCCGCAUCCCAUCGCUGGAAGAGGAUAUACAUCAUCGCGCACUCACAUGAGGAUCACCCAUGUAGAAGGCUUCCUGGCGG” were 7.94 nM and 25.4 nM.
Taken in the same sequence, the figures for “UUUGAUGUUGAGGAUAUGCUUUUUUUUAUUAUAGCAGAAGGCGAUACAUGAGGAUCACCCAUGUUCAUGGCUUU” were 12.8 nM and 15.5 nM.
In the case of “AUCGAACAUGAGGAUCACCCAUGUUAGGAUAUUGGAUAGCGCGCUGGUGUAGUGUAUCCAAGAAGGGACUGGUG”, the “apparent Kd” value under setting [3] came to 66.5 nM and the “apparent Kd” value under setting [4] was 101 nM.
As to “GACUUGCGCACAGGAUAUCCACAGAGCGGACGUGGAGAAGGGUGACAUGAGGAUCACCCAUGUACGUAAGUCUGGAUCACUUCC”, the “apparent Kd” value under setting [1] was 29.4 nM and the “apparent Kd” value under setting [2] stood at 26.1 nM.
For the sequence “AACAACUCUGUGAGGAUAUGCAAUUGUUGAUCAAGGCAGAAGGCACAUGAGGAUCACCCAUGUUCCUACAAGGG”, the “apparent Kd” value by setting is: under setting [3], 47.3 nM; under setting [4], 110 nM.
The matching figures for “UGUGAACAUGAGGAUCACCCAUGUGAGGAUAUACGAGCGUGAGAAAGAUAAAACGAGCGUAGAAGGCACAAGAA”: 75.1 nM and 102 nM.
The matching figures for “UAGAAGUCAGGAUAUGCUGCUCGUCACUUGCGUGAUGAGUAGCAGAAGGGACAUGAGGAUCACCCAUGUAAAGU”: 52.5 nM and 91 nM.
Taken in the same sequence, the figures for “GCGUACAUAUCAGGAUAUCAUAUAAUUGUUUAACUCAGUGUAUACAUGAGGAUCACCCAUGUUCUUGAGAAGGGAUAUGUACGC” were 9.08 nM and 9.76 nM.
For the sequence “AGGAUGUUAGGAUAUCGAAGGUUGUGGCAGGCGGGAAUUUGCGAGAAGGAACAUGAGGAUCACCCAUGUGAAAU”, the “apparent Kd” value worked out at 22.9 nM under setting [3] and 22.2 nM under setting [4].
The matching figures for “ACUGGUCAAGGAUAUACAAUCGUGCUUCGGCACGUAAGAUCACAUGAGGAUCACCCAUGUAGAAGGUGACCAGU”: 38.6 nM and 470 nM.
For “UUUUAACAUGAGGAUCACCCAUGUGAGGAUAUCGAAAUUUAUAUUAAUAUUAUUUAAACGAGAAGGCACAUUUU”, the “apparent Kd” value turned out to be 65.2 nM under setting [3] and 87 nM under setting [4].
The matching figures for “UCGGCGCGAGGAUAUGCGGUUCCUGCUUCGGGCCGGAGCGUACAUGAGGAUCACCCAUGUAGAAGGCGCGCCGC”: 14.2 nM and 14.6 nM.
The matching figures for “GAUUAACAUGAGGAUCACCCAUGUGAGGAUAUGGACUGGCUCACUUUCCGAUUCCCGUCUAGAAGGCGCAUCUU”: 38.3 nM and 38.3 nM.
As to “AGCAGACGAGGAUAUAGAUGGAAUGACAUGAGGAUCACCCAUGUGAUCGAUCUAUUGGGUUUAGAAGGUGUCUGCU”, the “apparent Kd” value worked out at 15.2 nM under setting [3] and 15.4 nM under setting [4].
Taken in the same sequence, the figures for “CACGGUGAUGUAGGAUAUACGCUGGAAUACAGCGUAGAAGGACAUGAGGAUCACCCAUGUAAAGUGUCUCCAAAUAACACCGUG” were 32.5 nM and 90.5 nM.
On to “UGAUAGGACAGAGGAUAUACGUAUAGUUACCUCUACAUGAGGAUCACCCAUGUAGAAGGCUGUCCUAUCUAAGUCGGAAACGAC”, for which the “apparent Kd” value is, setting by setting: under setting [3], 4.77 nM; under setting [4], 5.78 nM.
As for “ACGUGACGUUAGGAUAUUAACUACCUGCCAUCUUAAGAAGGAACGACAUGAGGAUCACCCAUGUGAAUCCGCGA”, the “apparent Kd” value under setting [3] worked out at 26.7 nM and the “apparent Kd” value under setting [4] stood at 27 nM.
For the sequence “GCAUGAGACUAAGGAUAUGAUGUACCUAUAUGUGACAUGAGGAUCACCCAUGUGGUAAGUAUGAUUCAGAAGGUAGAGAUAUGC”, the “apparent Kd” value by setting is: under setting [1], 67.8 nM; under setting [2], 28.3 nM.
With “UAUUACAGAUAAGGAUAUCGACAUGAGGAUCACCCAUGUAUUUGGGAAUGUUUACUGAAUUCUUACGAGAAGGUAUACGUACUU”, the “apparent Kd” value under setting [3] amounted to 154 nM and the “apparent Kd” value under setting [4] was 118 nM.
The matching figures for “AAAUGCAAUCAAGGAUAUGUAUUAAAGAUAUGAAAACAUGAGGAUCACCCAUGUAUAUGGUGGGAACAGAAGGUGAAUAAGUAA”: 223 nM and 200 nM.
Consider “ACAUGCAUAGCGAUAUGAUCGAGAGAUCAUGUCGCUAAAAUUAGAAGGACAUGAGGAUCACCCAUGUAGGAUAUGGGAGCAUGA”, for which the “apparent Kd” value under setting [1] amounted to 39.9 nM and the “apparent Kd” value under setting [2] came to 10.3 nM.
On to “CGUUGUGAAGAGGAUAUCCAACAAAGUUGUCAAGGAGAAGGCUUCACAUGAGGAUCACCCAUGUUAUGCCUUAU”, for which the “apparent Kd” value reads like this: under setting [3], 18.2 nM; under setting [4], 80.2 nM.
In the case of “UUUUACGUUUCGUAGCAGUGUCAUCGAGAAGGCCCUGACAUGAGGAUCACCCAUGUUGUUACAUGGGAGGAUAUCGAUGAUUUU”, the “apparent Kd” value is, setting by setting: under setting [1], 16.4 nM; under setting [2], 5.21 nM.
Taken in the same sequence, the figures for “CGCAAGGAUACAUGAGGAUCACCCAUGUCAGAAAGGGUAAUCAGAAGGUACAAUUAGAGAUAGAGUAAGGAUAUGAAAUUUGCG” were 966 nM and 313 nM.
For the sequence “GCUGACGAUGUAGGAUAUCUCGACGAUAAGUCGAGAGAAGGACAUGAGGAUCACCCAUGUCUCAAAACGUCAGCGAGGAAACUC”, the “apparent Kd” value is, setting by setting: under setting [3], 16.4 nM; under setting [4], 17.4 nM.
Taken in the same sequence, the figures for “CCUCCACAUGAGGAUCACCCAUGUCAGGAUAUCGUGUGUGCUUUUUCGGUCUUUCGUGCGAGAAGGGACGUCUG” were 27.6 nM and 26.7 nM.
Taken in the same sequence, the figures for “GGAUCAUGAGGAUAUCGAGGUUAGUACAUGAGGAUCACCCAUGUUAUCCAGGUCUCGUUUCGAGAAGGCAUGAUCC” were 21.5 nM and 29.9 nM.
Taken in the same sequence, the figures for “UGCCGGAGCAGAGGAUAUUACAUGAGGAUCACCCAUGUAUGAACCAAUAGCUGGAAACAGCAAUGUAAGAAGGCUGCUCCGACA” were 13.4 nM and 144 nM.
Turning to “AUUCCUCCUGUGAGGAUAUGCGUUUCGCACUCGUCGCAGAAGGCACAUGAGGAUCACCCAUGUGAGUUACCAAA”, the “apparent Kd” value reads like this: under setting [3], 14.8 nM; under setting [4], 20 nM.
For the sequence “GUAUAUAUGAGGUAGGAUAUCCAAAAUAAAACAUGAGGAUCACCCAUGUAAAUAAAUAAUAAAUGGGAGAAGGACCACAUAUAUAC”, the “apparent Kd” value runs as follows: under setting [1], 30.8 nM; under setting [2], 13.8 nM.
Taken in the same sequence, the figures for “GUAGCAUCAAUUAUACAUGAGGAUCACCCAUGUUACAUGGGUAAGGAUAUUGAGGUUAUUAUUGGCAAGAAGGUACUAUGCUAC” were 409 nM and 168 nM.
For the sequence “AACUGACAUGAGGAUCACCCAUGUCAGGAUAUGACUUCAAAAUAAAAAUAAAAUGAUGUCAGAAGGGACAUGGA”, the “apparent Kd” value worked out at 22.6 nM under setting [3] and 36.1 nM under setting [4].
For the sequence “GGAUGGACCCAGAAGGGCAGAUCCCGAGGAAUUUGAGAUGAGCGGAUAUGUAGGAUAUGGGUGGACAUGAGGAUCACCCAUGUC”, the “apparent Kd” value reads like this: under setting [1], 176 nM; under setting [2], 42.6 nM.
Taken in the same sequence, the figures for “UUCUAGCUCACAGGAUAUGGGUAUCGACGAUGCCCAGAAGGGUGAUUUGGCACAUGAGGAUCACCCAUGUGGGCGCUUGAAUAU” were 45 nM and 98 nM.
In the case of “UAUAUAUAGUAAGGAUAUGUAUUUAUUCUAUAAACAGAAGGUACUGACAUGAGGAUCACCCAUGUUUUAGUGUGGGCAUGUAGA”, the “apparent Kd” value reads like this: under setting [3], 39.9 nM; under setting [4], 38.8 nM.
As to “UUGAUUAUACAAGGAUAUCAAUUGUAUACAAGUCAUACAUGAGGAUCACCCAUGUUUUAUUUUUUUGAGAAGGUGUAUUGUCAG”, the “apparent Kd” value is, setting by setting: under setting [1], 38.9 nM; under setting [2], 24 nM.
Taken in the same sequence, the figures for “UUGUACAUUCGAGGAUAUCGGAGAGAGAUCAUUCGAGAAGGCGAUUCAUGAUGUAUUAUCCUGGACAUGAGGAUCACCCAUGUA” were 111 nM and 65.9 nM.
Taken in the same sequence, the figures for “AAACUGCCACAUGAGGAUCACCCAUGUAAAUAAAGUAUUUGGAGAAGGGCGAUAGCAAAGCUAUCGCAGGAUAUUCUCAGGCAG” were 20.3 nM and 15.3 nM.
